The results in this text go back to publication PMC7982429 (Acta Pharmaceutica Sinica. B, 2020).

“And” between values parts separate entries of the source, which are not always exact repeats. Identical values can stand only once. Like-named read-outs stand apart in the source and are kept apart here.

One data set concerns the target FGFR1 (Homo sapiens, UniProt P11362). Nature of the data set: Kinase inhibition assay. In kind it is biochemical. To be noted: for inhibition at 0.1 µM / inhibition at 0.01 µM / inhibition at 1 µM: read-out: FGFR1 inhibition rate (%).
The next data set concerns SNU16 cancer cell lines. Kind of data set: Cell proliferation assay. In kind it is cell-based.
The next data set concerns KG1 cells. Kind of data set: Cell proliferation assay, KG1. The note with it: read-out: KG1 IC50; FGFR1OP2-FGFR1 (FGFR1-translocated). It is filed as cell-based.
The subject of a further data set is H1581 cells. Kind of data set: Cell proliferation assay, H1581. In kind it is cell-based. To be noted: read-out: H1581 IC50; FGFR1 amplification.
Another data set has as its system UMUC14 cells. Kind of data set: Cell proliferation assay, UMUC14. It is filed as cell-based. The note with it: read-out: UMUC14 IC50; FGFR3 mutation.
The next data set has as its system BaF3/TEL-FGFR1 cell. Kind of data set: Cell proliferation assay, BaF3/TEL-FGFR1. It is filed as cell-based. To be noted: read-out: BaF3/TEL-FGFR1 IC50.
A further data set concerns BaF3/TEL-KDR cell. Kind of data set: Cell proliferation assay, BaF3/TEL-KDR. The note with it: read-out: BaF3/TEL-KDR IC50. In kind it is cell-based.
A further data set concerns NCI-H1581 xenograft. Nature of the data set: In vivo antitumor activity, NCI-H1581 xenograft mouse model. More on the design: species or system nude mice (BALB/c). To be noted: 12.5 mg/kg, 20 days.
Data set [1] can be described thus: Whole blood stability assay. In kind it is in vitro ADME, BALB/c nude mice. The note with it: BALB/c nude, mouse, fresh whole blood. The procedure, abridged: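 Fresh BALB/c nude mouse blood was prewarmed 10 min at 37 °C, then spiked with test compound from a DMSO working solution. Aliquots taken at 0, 0.5, 1, 2 and 5 h were quenched with acetonitrile, centrifuged, and the supernatant diluted in acetonitrile/water. Remaining parent was quantified by UPLC–MS/MS (MRM). GSH adduct was monitored in negative-mode MRM (product ion m/z 272). Triplicates.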

The mark [2] stands for this setting: Homo sapiens, SNU-16, read-out: SNU16 IC50.

FGFR1, sequence (P11362 22-822): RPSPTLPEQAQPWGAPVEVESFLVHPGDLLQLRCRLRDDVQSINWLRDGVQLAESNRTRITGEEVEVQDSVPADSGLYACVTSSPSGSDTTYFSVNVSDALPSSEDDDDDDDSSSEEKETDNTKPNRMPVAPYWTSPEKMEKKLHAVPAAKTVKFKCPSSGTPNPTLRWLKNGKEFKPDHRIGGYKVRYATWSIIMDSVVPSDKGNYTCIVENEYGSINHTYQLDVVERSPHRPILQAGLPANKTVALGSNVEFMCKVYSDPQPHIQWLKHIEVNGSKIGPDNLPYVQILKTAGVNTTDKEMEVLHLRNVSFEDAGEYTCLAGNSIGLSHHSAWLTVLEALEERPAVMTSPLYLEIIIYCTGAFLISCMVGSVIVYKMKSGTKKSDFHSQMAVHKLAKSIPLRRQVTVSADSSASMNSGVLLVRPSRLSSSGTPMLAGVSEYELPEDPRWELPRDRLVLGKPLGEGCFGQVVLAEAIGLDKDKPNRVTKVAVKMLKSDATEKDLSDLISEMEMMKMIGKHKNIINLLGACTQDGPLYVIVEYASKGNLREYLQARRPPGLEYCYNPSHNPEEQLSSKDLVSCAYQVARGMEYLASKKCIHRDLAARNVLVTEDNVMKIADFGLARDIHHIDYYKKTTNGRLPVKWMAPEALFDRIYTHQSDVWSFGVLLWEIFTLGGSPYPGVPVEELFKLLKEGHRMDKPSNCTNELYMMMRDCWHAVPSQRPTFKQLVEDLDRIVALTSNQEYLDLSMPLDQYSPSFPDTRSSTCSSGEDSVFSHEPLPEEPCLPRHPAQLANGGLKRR

As for `Cc1c(-c2c3c(N)n[nH]c(=O)c3nn2-c2ccccc2)oc2c(Cl)cccc12` [Compound 8p], on FGFR1, the inhibition at 0.1 µM was found to be 38.1%.
As for `Cc1c(-c2c3c(N)n[nH]c(=O)c3nn2-c2ccccc2)oc2ccc(Cl)cc12` [Compound 8j], on FGFR1, the IC50 was 56.4 ± 15.8 nM.
On to `COc1ccc2c(C)c(-c3c4c(N)n[nH]c(=O)c4nn3-c3ccccc3)oc2c1` [Compound 8d], for which the IC50 against FGFR1 was determined as 67.7 ± 3.9 nM.
As to `CC(=O)Nc1ccc(-n2nc3c(=O)[nH]nc(N)c3c2-c2oc3ccc(C)cc3c2C)cc1` [Compound 9j], the inhibition at 0.1 µM at FGFR1 came out at 76.4%.
As to `Nc1n[nH]c(=O)c2nn(-c3ccccc3)c(-c3ccco3)c12` [Compound 6], on FGFR1, the inhibition at 0.01 µM came out at 18.6%, the inhibition at 0.1 µM amounted to 19.6% and the inhibition at 1 µM came to 22.9%.
`Cc1ccc2oc(-c3c4c(N)n[nH]c(=O)c4nn3-c3ccc(CNC(=O)OCc4ccccc4)cc3)c(C)c2c1` [Compound 9m] gave an IC50 on FGFR1 of 13.8 ± 1.3 nM.
Take AZD4547: the IC50 in the data set with SNU16 cancer cell lines (read-out: SNU16 IC50, FGFR2 amplification SNU16 cell line) was 3.7 nM and 5 nM; in the data set with KG1 cells, 3.7 ± 0.6 nM; in the data set with H1581 cells, 59.8 ± 8.1 nM; in the data set with UMUC14 cells, 6.4 ± 1.3 nM; in the data set on BaF3/TEL-FGFR1 cell, 0.5 nM; in the data set on BaF3/TEL-KDR cell, 417 ± 10 nM. In addition, the “TGI (tumor weight inhibition rate at the treatment endpoint)” value with NCI-H1581 xenograft is on record as 65.6%.
Regarding `Cc1c(-c2c3c(N)n[nH]c(=O)c3nn2-c2ccccc2)oc2cc(Cl)ccc12` [Compound 8i], on FGFR1, the inhibition at 0.1 µM stood at 64.2%. Besides, in the data set with SNU16 cancer cell lines (Homo sapiens, SNU-16, read-out: SNU16 proliferation inhibition), the inhibition at 1 µM turned out to be 49.7%.
For the compound `C=CC(=O)Nc1cccc(-n2nc3c(=O)[nH]nc(N)c3c2-c2oc3ccc(C)cc3c2C)c1` [Compound 10l], in the data set on SNU16 cancer cell lines (setting [2]), the IC50 came to 660 ± 322 nM.
Consider `CCCCNc1cc(F)c(-n2nc3c(=O)[nH]nc(N)c3c2-c2oc3ccc(C)cc3c2C)c(F)c1` [Compound 9z], for which the inhibition at 0.1 µM at FGFR1 is 73.9%. Further, the IC50 in the data set with SNU16 cancer cell lines (setting [2]) is over 1000 nM.
As to `Cc1ccc2oc(-c3c4c(N)n[nH]c(=O)c4nn3Cc3ccc([N+](=O)[O-])cc3)c(C)c2c1` [Compound 9w], the inhibition at 0.1 µM at FGFR1 came to 16.9%.
As for `Nc1n[nH]c(=O)c2nn(-c3ccccc3)c(-c3ccccc3)c12` [Compound 7], at FGFR1, the inhibition at 0.01 µM was determined as 22.9%, the inhibition at 0.1 µM is 20.4% and the inhibition at 1 µM came to 19.9%.
In the case of `CCC(=O)Nc1ccc(-n2nc3c(=O)[nH]nc(N)c3c2-c2oc3ccc(C)cc3c2C)cc1` [Compound 9o], the inhibition at 0.1 µM on FGFR1 is 66.2%.
In [1], `C/C=C/C(=O)Nc1ccc(-n2nc3c(=O)[nH]nc(N)c3c2-c2oc3ccc(C)cc3c2C)cc1` [Compound 10b] showed a half-life at 1 μmol/L of 71.2 h.
On to `COc1ccc2oc(-c3c4c(N)n[nH]c(=O)c4nn3-c3ccccc3)c(C)c2c1` [Compound 8f], for which, on FGFR1, the IC50 came out at 77.5 ± 14.7 nM.
As for `Cc1c(-c2c3c(N)n[nH]c(=O)c3nn2-c2ccccc2)oc2ccc(Br)cc12` [Compound 8m], the values for the IC50 against FGFR1 and in the data set with SNU16 cancer cell lines (setting [2]) were 66.8 ± 16.5 nM and over 1000 nM, respectively.

As a reminder, the half-life is how long it takes for the measured level to halve. Read a high half-life as slow loss.
